According to ChEMBL document CHEMBL4619776, “Probing the Plasticity in the Active Site of Protein N-terminal Methyltransferase 1 Using Bisubstrate Analogues” (J Med Chem, 2020):
Active and inactive are the calls of the source. No cut-off for these calls is given here. Numbered stars: 1 amine (or outer) side, 2 acyl side, 3 side chain; on linkers, the order of the positions; unused ones are H or OH. Square brackets hold non-standard residues; d marks the D form. Peptide text beside a SMILES is read from it. X1 = Nc1ncnc2c1ncn2[C@@H]1O[C@H](CSCCCN(CC(=O)[*:2])[*:1])[C@@H](O)[C@H]1O; Nlys = NCCCCNCC(=O)O

Tests used:
[1] = target: N-terminal Xaa-Pro-Lys N-methyltransferase 2 (Homo sapiens, UniProt Q5VVY1); assay: Binding affinity to […] (unknown origin) by ITC assay
Chain of N-terminal Xaa-Pro-Lys N-methyltransferase 2 (Q5VVY1 whole entry): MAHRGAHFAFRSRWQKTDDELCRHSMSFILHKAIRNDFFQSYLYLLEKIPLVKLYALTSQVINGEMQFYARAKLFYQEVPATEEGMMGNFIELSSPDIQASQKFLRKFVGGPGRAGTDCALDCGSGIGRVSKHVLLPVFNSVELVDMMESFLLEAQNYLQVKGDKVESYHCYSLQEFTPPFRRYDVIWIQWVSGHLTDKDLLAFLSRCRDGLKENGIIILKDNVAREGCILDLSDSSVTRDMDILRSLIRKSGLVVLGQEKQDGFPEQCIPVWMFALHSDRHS
Procedure, shortened: (§1)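 Purified NTMT1 or NTMT2 at 30–50 μM in the cell; compound at 0.5–1 mM in the same buffer, titrated in as 26 injections of 10 μl spaced 180 s. Data fitted to a one-site or two-site binding model.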

[2] = target: T1, N-terminal Xaa-Pro-Lys N-methyltransferase 1 (Homo sapiens, UniProt Q9BV86); assay: Binding affinity to NTMT1 (unknown origin) assessed as binding constant Kd1 by ITC assay; procedure, shortened: as §1
T1 sequence (Q9BV86 whole entry): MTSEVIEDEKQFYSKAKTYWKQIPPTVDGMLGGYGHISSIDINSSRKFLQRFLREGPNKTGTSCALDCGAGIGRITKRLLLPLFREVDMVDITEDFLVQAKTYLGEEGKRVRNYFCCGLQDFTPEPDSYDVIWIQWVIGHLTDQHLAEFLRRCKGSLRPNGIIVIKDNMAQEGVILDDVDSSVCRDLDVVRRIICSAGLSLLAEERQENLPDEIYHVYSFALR

[3] = target: T1, N-terminal Xaa-Pro-Lys N-methyltransferase 1; assay: Time dependent inhibition of NTMT1 (unknown origin) pre-incubated for 90 mins before GPKRIA peptide substrate addition by SAHH coupled fluorescence assay based Morrison's quadratic equation analysis
[4] = target: T1, N-terminal Xaa-Pro-Lys N-methyltransferase 1; assay: Time dependent inhibition of NTMT1 (unknown origin) pre-incubated for 120 mins before GPKRIA peptide substrate addition by SAHH coupled fluorescence assay based Morrison's quadratic equation analysis
[5] = target: T1, N-terminal Xaa-Pro-Lys N-methyltransferase 1; assay: Time dependent inhibition of NTMT1 (unknown origin) pre-incubated for 30 mins before GPKRIA peptide substrate addition by SAHH coupled fluorescence assay based Morrison's quadratic equation analysis
[6] = target: T1, N-terminal Xaa-Pro-Lys N-methyltransferase 1; assay: Time dependent inhibition of NTMT1 (unknown origin) pre-incubated for 10 mins before GPKRIA peptide substrate addition by SAHH coupled fluorescence assay based Morrison's quadratic equation analysis
[7] = target: T1, N-terminal Xaa-Pro-Lys N-methyltransferase 1; assay: Time dependent inhibition of NTMT1 (unknown origin) pre-incubated for 60 mins before GPKRIA peptide substrate addition by SAHH coupled fluorescence assay based Morrison's quadratic equation analysis
[8] = target: T1, N-terminal Xaa-Pro-Lys N-methyltransferase 1; assay: Inhibition of NTMT1 (unknown origin) pre-incubated for 10 mins before GPKRIA peptide substrate addition by SAHH coupled fluorescence assay
Procedure, shortened: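 Inhibitor at 0.15 nM–10 μM, preincubated 10 min. Reaction started with 0.5 μM GPKRIA (Km). Fluorescence read at ex 400/em 465 nm; IC50 derived.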

[9] = target: T1, N-terminal Xaa-Pro-Lys N-methyltransferase 1; assay: Binding affinity to NTMT1 (unknown origin) assessed as binding constant Kd2 by ITC assay; procedure, shortened: as §1
[10] = target: T2, Histone-lysine N-methyltransferase EHMT2 (Homo sapiens) (UniProt Q96KQ7); assay: Inhibition of G9a (unknown origin) at 100 uM
T2 sequence (whole entry): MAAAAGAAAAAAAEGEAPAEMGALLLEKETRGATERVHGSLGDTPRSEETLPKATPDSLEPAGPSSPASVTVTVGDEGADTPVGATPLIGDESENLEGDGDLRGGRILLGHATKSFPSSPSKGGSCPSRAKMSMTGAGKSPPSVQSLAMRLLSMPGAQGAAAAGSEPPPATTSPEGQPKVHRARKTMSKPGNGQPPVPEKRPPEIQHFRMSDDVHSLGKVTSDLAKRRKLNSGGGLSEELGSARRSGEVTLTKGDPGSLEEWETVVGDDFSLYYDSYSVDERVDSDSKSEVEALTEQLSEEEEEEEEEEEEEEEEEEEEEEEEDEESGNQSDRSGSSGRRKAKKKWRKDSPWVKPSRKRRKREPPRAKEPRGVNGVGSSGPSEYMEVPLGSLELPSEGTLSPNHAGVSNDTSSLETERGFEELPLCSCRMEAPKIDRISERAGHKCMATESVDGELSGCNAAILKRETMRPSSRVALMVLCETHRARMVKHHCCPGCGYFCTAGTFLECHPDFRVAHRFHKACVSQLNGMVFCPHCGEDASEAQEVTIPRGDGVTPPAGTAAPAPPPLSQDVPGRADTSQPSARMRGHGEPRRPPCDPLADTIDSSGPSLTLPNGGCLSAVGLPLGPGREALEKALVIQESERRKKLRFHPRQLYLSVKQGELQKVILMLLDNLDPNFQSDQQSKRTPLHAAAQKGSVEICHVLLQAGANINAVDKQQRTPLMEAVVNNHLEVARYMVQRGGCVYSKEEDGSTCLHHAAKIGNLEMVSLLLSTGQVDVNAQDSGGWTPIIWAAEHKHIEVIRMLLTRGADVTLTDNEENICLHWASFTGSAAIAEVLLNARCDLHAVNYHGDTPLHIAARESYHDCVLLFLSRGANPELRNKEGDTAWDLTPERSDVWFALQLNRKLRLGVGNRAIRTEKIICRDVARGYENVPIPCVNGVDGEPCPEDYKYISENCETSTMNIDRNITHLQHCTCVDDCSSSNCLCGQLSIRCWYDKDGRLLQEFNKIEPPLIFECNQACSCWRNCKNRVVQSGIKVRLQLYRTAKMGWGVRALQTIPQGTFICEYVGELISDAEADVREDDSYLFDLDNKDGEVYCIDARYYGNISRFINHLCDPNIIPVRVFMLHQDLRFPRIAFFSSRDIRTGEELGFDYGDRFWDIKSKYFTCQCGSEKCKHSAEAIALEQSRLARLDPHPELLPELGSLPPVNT

[11] = target: T3, Nicotinamide N-methyltransferase (Homo sapiens) (UniProt P40261); assay: Inhibition of NNMT (unknown origin) at 100 uM
T3 sequence (whole entry): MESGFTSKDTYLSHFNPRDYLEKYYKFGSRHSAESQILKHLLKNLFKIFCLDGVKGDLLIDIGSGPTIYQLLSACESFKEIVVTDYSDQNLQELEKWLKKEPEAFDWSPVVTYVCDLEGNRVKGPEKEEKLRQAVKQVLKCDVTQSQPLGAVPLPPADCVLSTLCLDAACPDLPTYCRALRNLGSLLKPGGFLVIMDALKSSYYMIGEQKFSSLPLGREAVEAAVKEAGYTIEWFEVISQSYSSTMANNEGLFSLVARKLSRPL

[12] = test system: Trypanosoma brucei; assay: Inhibition of Trypanosoma brucei PRMT7 at 30 uM relative to control
[13] = target: Adenosylhomocysteinase (Homo sapiens) (UniProt P23526); assay: Inhibition of SAHH (unknown origin) at 30 uM relative to control
Chain of Adenosylhomocysteinase (Homo sapiens) (P23526 2-432 limits assumed): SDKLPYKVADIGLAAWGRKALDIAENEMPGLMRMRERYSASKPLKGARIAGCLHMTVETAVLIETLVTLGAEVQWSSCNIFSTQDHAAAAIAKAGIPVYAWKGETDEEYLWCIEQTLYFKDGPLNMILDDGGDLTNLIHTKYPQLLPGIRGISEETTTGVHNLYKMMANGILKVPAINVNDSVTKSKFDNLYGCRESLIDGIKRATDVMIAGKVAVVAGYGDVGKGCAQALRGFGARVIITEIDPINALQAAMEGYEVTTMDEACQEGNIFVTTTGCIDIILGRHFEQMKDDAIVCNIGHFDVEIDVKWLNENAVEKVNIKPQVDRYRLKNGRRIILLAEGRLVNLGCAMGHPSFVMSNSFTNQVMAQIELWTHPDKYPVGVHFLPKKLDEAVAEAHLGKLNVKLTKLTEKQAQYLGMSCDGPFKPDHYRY

[14] = target: T4, Histone-lysine N-methyltransferase SETD7 (Homo sapiens) (UniProt Q8WTS6); assay: Inhibition of SETD7 (unknown origin) at 100 uM
T4 sequence (whole entry): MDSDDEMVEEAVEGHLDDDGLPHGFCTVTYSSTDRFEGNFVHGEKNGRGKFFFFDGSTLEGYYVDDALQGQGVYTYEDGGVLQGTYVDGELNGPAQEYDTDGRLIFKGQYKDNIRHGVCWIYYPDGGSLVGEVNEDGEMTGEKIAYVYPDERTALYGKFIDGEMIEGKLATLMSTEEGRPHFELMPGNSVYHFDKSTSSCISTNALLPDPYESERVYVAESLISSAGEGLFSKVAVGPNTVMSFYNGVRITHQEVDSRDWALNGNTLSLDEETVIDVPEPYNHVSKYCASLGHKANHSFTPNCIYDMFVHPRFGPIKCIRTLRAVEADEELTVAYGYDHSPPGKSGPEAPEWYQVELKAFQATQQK

[15] = target: Protein arginine N-methyltransferase 1 (Homo sapiens) (UniProt Q99873); assay: Inhibition of PRMT1 (unknown origin) at 30 uM relative to control
Chain of Protein arginine N-methyltransferase 1 (Homo sapiens) (Q99873 whole entry, looked up): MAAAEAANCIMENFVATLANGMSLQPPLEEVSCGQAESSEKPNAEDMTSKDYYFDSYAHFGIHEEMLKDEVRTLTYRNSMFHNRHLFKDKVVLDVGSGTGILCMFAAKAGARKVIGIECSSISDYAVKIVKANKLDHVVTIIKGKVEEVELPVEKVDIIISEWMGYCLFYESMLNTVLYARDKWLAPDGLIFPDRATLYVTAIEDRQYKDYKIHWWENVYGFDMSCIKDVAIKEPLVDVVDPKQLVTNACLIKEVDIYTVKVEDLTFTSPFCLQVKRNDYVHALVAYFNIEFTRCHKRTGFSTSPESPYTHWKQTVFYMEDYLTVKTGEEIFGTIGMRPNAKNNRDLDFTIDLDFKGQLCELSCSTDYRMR

[16] = target: Protein arginine N-methyltransferase 3 (Homo sapiens) (UniProt O60678); assay: Inhibition of PRMT3 (unknown origin) at 30 uM pre-incubated for 10 mins before H4-21 peptide addition in presence of SAM relative to control
Chain of Protein arginine N-methyltransferase 3 (Homo sapiens) (O60678 2-531 limits assumed): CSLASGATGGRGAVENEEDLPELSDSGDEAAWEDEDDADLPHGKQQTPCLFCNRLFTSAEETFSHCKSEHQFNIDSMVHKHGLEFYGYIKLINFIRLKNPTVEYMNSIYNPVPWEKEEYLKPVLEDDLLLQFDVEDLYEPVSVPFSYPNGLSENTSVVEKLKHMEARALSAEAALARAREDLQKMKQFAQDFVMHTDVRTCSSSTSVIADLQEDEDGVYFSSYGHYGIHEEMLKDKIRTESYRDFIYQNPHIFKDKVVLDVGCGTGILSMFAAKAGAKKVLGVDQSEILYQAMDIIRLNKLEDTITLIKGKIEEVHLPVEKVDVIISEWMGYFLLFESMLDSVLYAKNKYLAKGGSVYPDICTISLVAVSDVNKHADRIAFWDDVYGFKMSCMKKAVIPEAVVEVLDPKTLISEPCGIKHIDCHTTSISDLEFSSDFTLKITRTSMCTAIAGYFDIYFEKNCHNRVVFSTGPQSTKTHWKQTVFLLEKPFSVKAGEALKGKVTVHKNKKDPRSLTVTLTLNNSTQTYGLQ

[17] = target: T5, N-terminal Xaa-Pro-Lys N-methyltransferase 1 (Homo sapiens) (UniProt Q9BV86); assay: Substrate activity at NTMT1 (unknown origin) assessed as compound methylation at 10 uM incubated overnight by MALDI-MS methylation assay
T5 sequence (whole entry): T1 sequence (Q9BV86 whole entry)
Procedure, shortened: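 Compound (10 µM) incubated overnight at 37 °C with 0.1 µM NTMT1 and 3 µM SAM in 20 mM Tris pH 7.5, 50 mM KCl. Quenched 1:1 with 20 mM NH4H2PO4, 0.4% TFA in 1:1 acetonitrile/water. Methylated compound detected by MALDI-MS with 2,5-dihydroxybenzoic acid matrix.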

[18] = target: T1, N-terminal Xaa-Pro-Lys N-methyltransferase 1; assay: Inhibition of NTMT1 (unknown origin) pre-incubated for 10 mins before GPKRIA peptide substrate addition and measured after 20 mins by MALDI-MS methylation assay

`CC[C@H](C)[C@H](NC(=O)[C@H](CCCNC(=N)N)NC(=O)[C@H](CCCCN)NC(=O)[C@@H]1CCCN1C(=O)CNCCN(CC[C@H](N)C(=O)O)C[C@H]1O[C@@H](n2cnc3c(N)ncnc32)[C@H](O)[C@@H]1O)C(=O)N[C@@H](C)C(N)=O` was tested, and the Kd [1] was “Not Active”, the Kd [2] was 980 nM and the Ki [3] was 4.9 nM. For the same molecule, the Ki [4] was 5.4 nM, the Ki [5] was 6.8 nM and the Ki [6] was 99 nM. For the same molecule, the Ki [7] was 8.2 nM, the IC50 ([8]; read-out: IC50) was 260 nM and the Kd [9] was 46.7 nM.

For `CC[C@H](C)[C@H](NC(=O)[C@H](CCCNC(=N)N)NC(=O)[C@H](CCCCN)NC(=O)[C@@H]1CCCN1C(=O)CNCCCCN(CC[C@H](N)C(=O)O)C[C@H]1O[C@@H](n2cnc3c(N)ncnc32)[C@H](O)[C@@H]1O)C(=O)N[C@@H](C)C(N)=O`, the Kd [1] was “Not Active”, the Kd [2] was 310 nM and the Ki [3] was 0.62 nM. The inhibition [10] was “inactive”, the Ki [4] was 0.13 nM and the inhibition [11] was “inactive”. For the same molecule, the inhibition [12] was < 50%, the inhibition [13] was < 50% and the inhibition [14] was “inactive”. For the same molecule, the Ki [5] was 0.49 nM, the Ki [6] was 15 nM and the inhibition [15] was < 50%. The Ki [7] was 0.73 nM, the IC50 ([8]; read-out: IC50) was 82 nM and the Kd [9] was 2.47 nM. For the same molecule, the inhibition [16] was < 50%.

`N=C(N)NCCC[C@H](NC(=O)[C@H](CCCCN)NC(=O)[C@@H]1CCCN1C(=O)CNCCN(CC[C@H](N)C(=O)O)C[C@H]1O[C@@H](n2cnc3c(N)ncnc32)[C@H](O)[C@@H]1O)C(N)=O` gave an IC50 ([8]; read-out: IC50) of 320 nM.

In the case of `CC[C@H](C)[C@H](NC(=O)[C@H](CCCNC(=N)N)NC(=O)[C@H](CCCCN)NC(=O)[C@@H]1CCCN1C(=O)CNCCCN(CC[C@H](N)C(=O)O)C[C@H]1O[C@@H](n2cnc3c(N)ncnc32)[C@H](O)[C@@H]1O)C(=O)N[C@@H](C)C(N)=O`, the Kd [1] is reported as “Not Active”, the Kd [2] is reported as 2400 nM and the Ki [3] is reported as 2.5 nM. For the same molecule, the Ki [4] was 1.3 nM, the Ki [5] was 2.4 nM and the Ki [6] was 41 nM. It also gave a Ki [7] of 0.78 nM, an IC50 ([8]; read-out: IC50) of 130 nM and a Kd [9] of 41 nM.

`CC[C@H](C)[C@H](NC(=O)[C@H](CCCNC(=N)N)NC(=O)[C@H](CCCCN)NC(=O)[C@@H]1CCCN1C(=O)CNCCCCNCC[C@H](N)C(=O)O)C(=O)N[C@@H](C)C(N)=O` was tested, and the Activity [17] was “Active”.

Work on `N=C(N)NCCC[C@H](NC(=O)[C@H](CCCCN)NC(=O)[C@@H]1CCCN1C(=O)CNCCCN(CC[C@H](N)C(=O)O)C[C@H]1O[C@@H](n2cnc3c(N)ncnc32)[C@H](O)[C@@H]1O)C(N)=O` yielded an IC50 ([8]; read-out: IC50) of 200 nM.

With `CC[C@H](C)[C@H](NC(=O)[C@H](CCCNC(=N)N)NC(=O)[C@H](CCCCN)NC(=O)[C@@H]1CCCN1C(=O)CNCCCCN)C(=O)N[C@@H](C)C(N)=O` (H-[Nlys]PKRIA-NH2) the Activity [17] was “Active”.

With `NCCCCN(CC[C@H](N)C(=O)O)C[C@H]1O[C@@H](n2cnc3c(N)ncnc32)[C@H](O)[C@@H]1O` the IC50 ([8]; read-out: IC50) was > 10000 nM.

`CC[C@H](C)[C@H](NC(=O)[C@H](CCCNC(=N)N)NC(=O)[C@H](CCCCN)NC(=O)[C@@H]1CCCN1C(=O)CNCCCSC[C@H]1O[C@@H](n2cnc3c(N)ncnc32)[C@H](O)[C@@H]1O)C(=O)N[C@@H](C)C(N)=O` (H-[X1]PKRIA-NH2) was tested, and the Activity [17] was “Active”.

`Nc1ncnc2c1ncn2[C@@H]1O[C@H](CNCC[C@H](N)C(=O)O)[C@@H](O)[C@H]1O` was tested, and the IC50 [18] was > 10000 nM.

With `CC[C@H](C)[C@H](NC(=O)[C@H](CCCNC(=N)N)NC(=O)[C@H](CCCCN)NC(=O)[C@@H]1CCCN1C(=O)CNCCCCCN(CC[C@H](N)C(=O)O)C[C@H]1O[C@@H](n2cnc3c(N)ncnc32)[C@H](O)[C@@H]1O)C(=O)N[C@@H](C)C(N)=O` the Kd [1] was “Not Active”, the Kd [2] was 1600 nM and the IC50 [8] was “Not Active”. For the same molecule, the Kd [9] was 480 nM.

With `N=C(N)NCCC[C@H](NC(=O)[C@H](CCCCN)NC(=O)[C@@H]1CCCN1C(=O)CNCCCCN(CC[C@H](N)C(=O)O)C[C@H]1O[C@@H](n2cnc3c(N)ncnc32)[C@H](O)[C@@H]1O)C(N)=O` the IC50 ([8]; read-out: IC50) was 84 nM.
